The source of these data is ChEMBL document CHEMBL3045828, “An efficient method for the purification and characterization of nematicidal azadirachtins A, B, and H, using MPLC and ESIMS” (J Agric Food Chem, 2003).

In experiment [1] the test system is Athelia rolfsii. Briefly: Fungicidal activity against Athelia rolfsii assessed as mycelial growth inhibition. The experiment is classed as functional. To be noted: Agroathelia rolfsii; read-out: ED50 (the source's name). Put shortly: (§1)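 Poisoned food technique on potato-dextrose-agar. Fungi kept on PDA slants at 25 °C and subcultured before testing. A stock in acetone (65 mg/4 mL) was diluted into PDA to about 500, 250, 100, 25 and 5 mg/L; acetone was the control. A 5-mm fungal disk was placed centrally, 2 dishes per treatment, 26 (±2) °C until control growth was nearly complete (2-3 days). Colony diameter was measured in three directions, and % and corrected inhibition were calculated.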

Experiment [2] concerns Athelia rolfsii. Briefly: Fungicidal activity against Athelia rolfsii assessed as mycelial growth inhibition applied as 60% powdery concentrate. Particulars: Agroathelia rolfsii; read-out: ED50 (the source's name). The experiment is classed as functional. The method, boiled down:
as §1

The subject of experiment [3] is Caenorhabditis elegans. Kind of experiment: Nematicidal activity against Caenorhabditis elegans assessed as mortality applied as 20% powdery concentrate after 24 hr. The experiment is classed as functional. Put shortly: (§2)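 C. elegans grown on NG agar carrying E. coli. 15-20 worms in 48 µL saline per well, 3 wells per treatment, plus 2 µL 50% DMSO with or without test material (200 ppm). Plates covered and kept in a humid chamber. Dead nematodes counted microscopically at 2, 4, 6 and 24 h.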

In experiment [4] the test system is Rotylenchulus reniformis. Briefly: Nematicidal activity against fourth-stage juvenile of Rotylenchulus reniformis (reniform nematode) assessed as juvenile immobility applied as 20% powdery concentrate after 72 hr by stereoscopic binocular microscopic analysis. It is filed as functional, organism-based. The method, boiled down: (§3)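 Juveniles came from a single-egg-mass culture maintained on cowpea in sterilized soil-sand. Exposed in Petri dishes, 3 per treatment, with water plus ethanol as control. Immobility scored by stereomicroscope at 72 h. Revival test: 48 h in distilled water, and revived juveniles were subtracted. Mortality was Abbott-corrected, with LC50 in ppm.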

For experiment [5], the system named is Athelia rolfsii. Kind of experiment: Fungicidal activity against Athelia rolfsii assessed as mycelial growth inhibition applied as 20% powdery concentrate. The experiment is classed as functional. To be noted: Agroathelia rolfsii; read-out: ED50 (the source's name). Put shortly: as §1
Experiment [6] concerns Rhizoctonia solani. Kind of experiment: Fungicidal activity against Rhizoctonia solani assessed as mycelial growth inhibition applied as 20% powdery concentrate. The experiment is classed as functional. To be noted: read-out: ED50 (the source's name). The method, boiled down: as §1
Experiment [7] deals with Rhizoctonia solani. Kind of experiment: Fungicidal activity against Rhizoctonia solani assessed as mycelial growth inhibition applied as 60% powdery concentrate. It is filed as functional. To be noted: read-out: ED50 (the source's name). The method, boiled down:
as §1

Experiment [8] deals with Rhizoctonia solani. Briefly: Fungicidal activity against Rhizoctonia solani assessed as mycelial growth inhibition applied as 90% powdery concentrate. Particulars: read-out: ED50 (the source's name). The experiment is classed as functional. Put shortly: as §1
Experiment [9] relates to Rotylenchulus reniformis. Kind of experiment: Nematicidal activity against fourth-stage juvenile of Rotylenchulus reniformis (reniform nematode) assessed as juvenile immobility applied as 90% powdery concentrate after 72 hr by stereoscopic binocular microscopic analysis. The experiment is classed as functional, organism-based. The method, boiled down:
as §3

Experiment [10] has as its system Caenorhabditis elegans. Kind of experiment: Nematicidal activity against Caenorhabditis elegans assessed as mortality at 200 ppm after 24 hr. It is filed as functional. Put shortly:
as §2

For experiment [11], the system named is Rotylenchulus reniformis. Kind of experiment: Nematicidal activity against fourth-stage juvenile of Rotylenchulus reniformis (reniform nematode) assessed as juvenile immobility applied as 60% powdery concentrate after 72 hr by stereoscopic binocular microscopic analysis. The experiment is classed as functional, organism-based. The method, boiled down:
as §3

Experiment [12] relates to Rotylenchulus reniformis. Kind of experiment: Nematicidal activity against fourth-stage juvenile of Rotylenchulus reniformis (reniform nematode) assessed as juvenile immobility after 72 hr by stereoscopic binocular microscopic analysis. It is filed as functional, organism-based. Put shortly:
as §3

In experiment [13] the test system is Rhizoctonia solani. Kind of experiment: Fungicidal activity against Rhizoctonia solani assessed as mycelial growth inhibition. Particulars: read-out: ED50 (the source's name). It is filed as functional. The method, boiled down:
as §1

The structures appear in SMILES notation. Converted amounts (≈) assume the structure as drawn.

The term mortality denotes the share of the test organisms that died. Regarding `C/C=C(\C)C(=O)O[C@H]1C[C@@H](OC(C)=O)[C@@]2(C(=O)OC)CO[C@H]3[C@@H](O)[C@@](C)([C@]45O[C@@]4(C)[C@@H]4C[C@H]5O[C@@H]5OC=C[C@@]54O)[C@H]4[C@]1(CO[C@]4(O)C(=O)OC)[C@@H]32` [AZADIRACHTIN A], the EC50 in the experiment on Athelia rolfsii [1] turned out to be 93.6 µg/mL (≈ 130 µM); in the experiment with Athelia rolfsii [2], 122 µg/mL (≈ 169 µM); with Rotylenchulus reniformis [4], 193.9 ppm; with Athelia rolfsii [5], 140 µg/mL (≈ 195 µM); in the experiment on Rhizoctonia solani [6], 165 µg/mL (≈ 229 µM); in the experiment with Rhizoctonia solani [7], 132 µg/mL (≈ 183 µM). The EC50 in the experiment with Rhizoctonia solani [8] was 105 µg/mL (≈ 145 µM); in the experiment on Rotylenchulus reniformis [9], 119.1 ppm; in the experiment on Rotylenchulus reniformis [11], 151.9 ppm. For the same compound, in the experiment on Caenorhabditis elegans [3], the mortality is listed as 50%. Moreover, the mortality at 200 ppm in the experiment with Caenorhabditis elegans [10] was 56%.

Turning to `C/C=C(\C)C(=O)O[C@@H]1C[C@H](O)[C@]23CO[C@H](C(=O)OC)[C@H]2[C@](C)([C@]24O[C@@]2(C)[C@H]2C[C@@H]4O[C@@H]4OC=C[C@@]42O)[C@H](O)[C@@H]2OC[C@@]1(C(=O)OC)[C@H]23` [AZADIRACHTIN B], the EC50 in the experiment on Athelia rolfsii [1] is 76.2 µg/mL (≈ 115 µM); in the experiment with Rotylenchulus reniformis [12], 96.6 ppm; in the experiment with Rhizoctonia solani [13], 85.9 µg/mL (≈ 130 µM). In addition, in the experiment with Caenorhabditis elegans [10], the mortality at 200 ppm was determined as 64%.

With `C/C=C(\C)C(=O)O[C@H]1C[C@@H](OC(C)=O)[C@@]2(C(=O)OC)CO[C@H]3[C@@H](O)[C@@](C)([C@]45O[C@@]4(C)[C@H]4C[C@@H]5O[C@@H]5OC=C[C@@]54O)[C@@H]4[C@H](O)OC[C@@]14[C@@H]32` [AZADIRACHTIN H], the EC50 is 43.9 µg/mL (≈ 66.2 µM) in the experiment on Athelia rolfsii [1], 141.2 ppm in the experiment with Rotylenchulus reniformis [12] and 63.7 µg/mL (≈ 96.1 µM) with Rhizoctonia solani [13]. Moreover, in the experiment on Caenorhabditis elegans [10], the mortality at 200 ppm is 65%.
